In ChEMBL document CHEMBL1649530, “Pharmacokinetics and pharmacodynamics of a novel triazole, isavuconazole: mathematical modeling, importance of tissue concentrations, and impact of immune status on antifungal effect” (Antimicrob Agents Chemother, 2009):
≈ marks a conversion by molar mass, not a printed value. Calls of active or inactive are those of the source. No cut-off for these calls is given here.

What was measured:
[1] = Ratio of AUC to MIC in mouse infected with Candida albicans FA/6862 at 2.03 mg/kg, sc QID; format: functional; conditions: route subcutaneous
[2] = Ratio of AUC to MIC in mouse infected with Candida albicans FA/6862 at 0.82 mg/kg, sc QID; format: functional; conditions: route subcutaneous
[3] = Ratio of AUC to MIC in mouse infected with Candida albicans FA/6862 at 5.35 mg/kg, sc administered as single dose; format: functional; conditions: route subcutaneous
[4] = Ratio of AUC to MIC in mouse infected with Candida albicans FA/6862 at 3.37 mg/kg, sc QID; conditions: route subcutaneous
[5] = Ratio of AUC to MIC in mouse infected with Candida albicans FA/6862 at 4.06 mg/kg, sc BID; format: functional; conditions: route subcutaneous
Candida albicans [6] = assay: Antifungal activity against Candida albicans FA/6862 by CLSI M27-A2 method; format: functional
Summary of the method: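 Broth microdilution per CLSI M27-A2. Run in duplicate on three separate occasions; modal MIC used.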

[7] = Terminal half life in mouse at 1.6 to 13 mg/kg, sc; format: ADME, organism-based; parameters: dose 1.6-13 mg/kg, route subcutaneous; conditions: in vivo, read-out: beta t1/2 (converted)
Summary of the method: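 Infected, cyclophosphamide-neutropenic mice given single sc doses. Plasma collected by cardiac puncture at 0.5–24 h, three mice per time point. Plasma stabilized with citric acid and assayed by LC-MS/MS. Half-life derived from a population PK model co-fitting plasma, kidney and fungal burden data.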

[8] = Ratio of AUC to MIC in mouse infected with Candida albicans FA/6862 at 1.63 mg/kg, sc BID; format: functional; conditions: route subcutaneous
[9] = Ratio of AUC to MIC in mouse infected with Candida albicans FA/6862 at 6.74 mg/kg, sc BID; format: functional; conditions: route subcutaneous
Candida albicans [10] = assay: Antifungal activity against Candida albicans FA/6862 infected in mouse assessed as fungal load per gram of kidney at 1.6 to 28 mg/kg, sc measured after 29 hrs postinfection; conditions: dose mg/kg 1.6-28; route subcutaneous
Candida albicans [11] = assay: Antifungal activity against Candida albicans FA/6862 assessed as postantifungal effect at =< 1 time MIC by CLSI M27-A2 method; format: functional, organism-based
Summary of the method: (§1)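 Log-phase organism washed in PBS, resuspended at 1 × 10^6 CFU/ml in warmed RPMI 1640 + 2% glucose, pre-incubated 30 min at 37°C. Drug added at 1/10× to 100× MIC for 3 h, then washed twice and regrown in drug-free RPMI. Quantitative subcultures hourly to 8 h, then 14 and 24 h. PAFE = delay in reaching +1 log10 CFU/ml versus drug-free controls.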

[12] = Ratio of AUC to MIC in mouse infected with Candida albicans FA/6862 at 13.48 mg/kg, sc administered as single dose; format: functional; conditions: route subcutaneous
[13] = Ratio of AUC to MIC in mouse infected with Candida albicans FA/6862 at 2.67 mg/kg, sc BID; format: functional; conditions: route subcutaneous
[14] = Ratio of AUC to MIC in mouse infected with Candida albicans FA/6862 at 8.12 mg/kg, sc administered as single dose; format: functional; conditions: route subcutaneous
[15] = Ratio of AUC to MIC in mouse infected with Candida albicans FA/6862 at 1.34 mg/kg, sc QID; format: functional; conditions: route subcutaneous
Candida albicans [16] = assay: Antifungal activity against Candida albicans FA/6862 assessed as postantifungal effect at 5 to 100 times MIC by CLSI M27-A2 method; format: functional; summary of the method: as §1
[17] = Ratio of AUC to MIC in mouse infected with Candida albicans FA/6862 at 3.27 mg/kg, sc administered as single dose; format: functional; conditions: route subcutaneous
Candida albicans [18] = assay: Antifungal activity against Candida albicans FA/6862 assessed as postantifungal effect at 2 times MIC by CLSI M27-A2 method; format: functional; summary of the method: as §1

RatioAUC/MIC [1]: 930.5 | RatioAUC/MIC [2]: 372.25 | RatioAUC/MIC [3]: 630 | RatioAUC/MIC [4]: 1544.75 | RatioAUC/MIC [5]: 960.25 | MIC (Candida albicans [6]): 4 ng/mL (≈ 9.14 nM) | half-life [7]: 3.41 h | RatioAUC/MIC [8]: 384.25 | RatioAUC/MIC [9]: 1584.5 | RatioAUC/MIC [12]: 1599.75 | RatioAUC/MIC [13]: 633.75 | RatioAUC/MIC [14]: 969.5 | RatioAUC/MIC [15]: 614.25 | RatioAUC/MIC [17]: 387.75
Structure (SMILES): C[C@@H](c1nc(-c2ccc(C#N)cc2)cs1)[C@](O)(Cn1cncn1)c1cc(F)ccc1F [ISAVUCONAZOLE]
log10cfu (Candida albicans [10]): 5.5 | Activity (Candida albicans [11]): inactive | Time (Candida albicans [16]): 5 h | Time (Candida albicans [18]): 2 h
